Reference: ChEMBL document CHEMBL3627671, “Novel derivatives of nitro-substituted salicylic acids: Synthesis, antimicrobial activity and cytotoxicity” (Bioorg Med Chem, 2015)
≈ marks a conversion by molar mass, not a printed value.

Legend:
[1] = test system: Mycobacterium tuberculosis; experiment: Antimycobacterial activity against Mycobacterium tuberculosis H37Rv 331/88 after 14 days; format: functional; details: H37Rv 331/88, 336 h
[2] = test system: Mycobacterium tuberculosis; experiment: Antimycobacterial activity against Mycobacterium tuberculosis H37Rv 331/88 after 21 days; format: functional; details: H37Rv 331/88, 504 h
[3] = test system: Mycobacterium avium; experiment: Antimycobacterial activity against Mycobacterium avium 330/80 after 14 days; format: functional; details: 330/80, 336 h
[4] = test system: Mycobacterium avium; experiment: Antimycobacterial activity against Mycobacterium avium 330/80 after 21 days; format: functional; details: 330/80, 504 h
[5] = test system: Mycobacterium kansasii; experiment: Antimycobacterial activity against Mycobacterium kansasii 235/80 after 7 days; format: functional; details: 235/80, 168 h
Procedure, shortened: (§1)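 Šula's semisynthetic medium micromethod at 37 °C, read after 7, 14 and 21 days. The 1.0 McFarland suspension was diluted 10^-4. MIC determined. 6509/96 is a clinical isolate.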

[6] = test system: Mycobacterium kansasii; experiment: Antimycobacterial activity against Mycobacterium kansasii 235/80 after 14 days; format: functional; details: 235/80, 336 h; procedure, shortened: as §1
[7] = test system: Mycobacterium kansasii; experiment: Antimycobacterial activity against Mycobacterium kansasii 235/80 after 21 days; format: functional; details: 235/80, 504 h; procedure, shortened: as §1
[8] = test system: Mycobacterium kansasii; experiment: Antimycobacterial activity against Mycobacterium kansasii 6509/96 after 7 days; format: functional; details: 6509/96, 168 h; procedure, shortened: as §1
[9] = test system: Mycobacterium kansasii; experiment: Antimycobacterial activity against Mycobacterium kansasii 6509/96 after 14 days; format: functional; details: 6509/96, 336 h; procedure, shortened: as §1
[10] = test system: Mycobacterium kansasii; experiment: Antimycobacterial activity against Mycobacterium kansasii 6509/96 after 21 days; format: functional; details: 6509/96, 504 h; procedure, shortened: as §1
[11] = test system: Staphylococcus aureus; experiment: Antibacterial activity against Staphylococcus aureus CCM 4516/08 after 24 hrs by microdilution broth method; format: functional; details: CCM 4516/08, 24 h
[12] = test system: Staphylococcus aureus; experiment: Antibacterial activity against Staphylococcus aureus CCM 4516/08 after 48 hrs by microdilution broth method; format: functional; details: CCM 4516/08, 48 h
[13] = test system: Staphylococcus aureus; experiment: Antibacterial activity against methicillin-resistant Staphylococcus aureus H 5996/08 after 24 hrs by microdilution broth method; format: functional; details: H 5996/08, 24 h
[14] = test system: Staphylococcus aureus; experiment: Antibacterial activity against methicillin-resistant Staphylococcus aureus H 5996/08 after 48 hrs by microdilution broth method; format: functional; details: H 5996/08, 48 h
[15] = test system: Staphylococcus epidermidis; experiment: Antibacterial activity against Staphylococcus epidermidis H 6966/08 after 24 hrs by microdilution broth method; format: functional; details: H 6966/08, 24 h
Procedure, shortened: (§2)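 Mueller-Hinton broth microdilution (modified M07-A07), pH 7.4 (±0.2). Compounds dissolved in DMSO, tested at final 500 to 0.49 µmol/L. Inoculum in sterile water matched to 0.5 McFarland. Incubated in the dark, humid atmosphere, 35 °C, read at 24 and 48 h visually and at 540 nm. MIC taken as ≥95% growth reduction (IC95) versus control.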

[16] = test system: Staphylococcus epidermidis; experiment: Antibacterial activity against Staphylococcus epidermidis H 6966/08 after 48 hrs by microdilution broth method; format: functional; details: H 6966/08, 48 h; procedure, shortened: as §2
[17] = test system: Enterococcus sp.; experiment: Antibacterial activity against Enterococcus sp. J 14365/08 after 24 hrs by microdilution broth method; format: functional; details: J 14365/08, 24 h; procedure, shortened: as §2
[18] = test system: Enterococcus sp.; experiment: Antibacterial activity against Enterococcus sp. J 14365/08 after 48 hrs by microdilution broth method; format: functional; details: J 14365/08, 48 h; procedure, shortened: as §2
[19] = test system: Escherichia coli; experiment: Antibacterial activity against Escherichia coli CCM4517 after 24 hrs by microdilution broth method; format: functional; details: CCM4517, 24 h; procedure, shortened: as §2
[20] = test system: Escherichia coli; experiment: Antibacterial activity against Escherichia coli CCM4517 after 48 hrs by microdilution broth method; format: functional; details: CCM4517, 48 h; procedure, shortened: as §2
[21] = test system: Klebsiella pneumoniae; experiment: Antibacterial activity against Klebsiella pneumoniae D 11750/08 after 24 hrs by microdilution broth method; format: functional; details: D 11750/08, 24 h; procedure, shortened: as §2
[22] = test system: Klebsiella pneumoniae; experiment: Antibacterial activity against Klebsiella pneumoniae D 11750/08 after 48 hrs by microdilution broth method; format: functional; details: D 11750/08, 48 h; procedure, shortened: as §2
[23] = test system: Klebsiella pneumoniae; experiment: Antibacterial activity against ESBL-positive Klebsiella pneumoniae J 14368/08 after 24 hrs by microdilution broth method; format: functional; details: J 14368/08, 24 h; procedure, shortened: as §2
[24] = test system: Klebsiella pneumoniae; experiment: Antibacterial activity against ESBL-positive Klebsiella pneumoniae J 14368/08 after 48 hrs by microdilution broth method; format: functional; details: J 14368/08, 48 h; procedure, shortened: as §2
[25] = test system: Pseudomonas aeruginosa; experiment: Antibacterial activity against Pseudomonas aeruginosa CCM 1961 after 24 hrs by microdilution broth method; format: functional; details: CCM 1961, 24 h; procedure, shortened: as §2
[26] = test system: Pseudomonas aeruginosa; experiment: Antibacterial activity against Pseudomonas aeruginosa CCM 1961 after 48 hrs by microdilution broth method; format: functional; details: CCM 1961, 48 h; procedure, shortened: as §2
[27] = test system: Candida albicans; experiment: Antifungal activity against Candida albicans ATCC 44859 after 24 hrs by microdilution broth method; format: functional; details: ATCC 44859, 24 h
Procedure, shortened: (§3)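 CLSI M27-A3 broth microdilution in RPMI 1640 with glutamine, buffered to pH 7.0 with MOPS; DMSO diluent. Yeast inoculum 5 × 10^3 ± 0.2 CFU/mL. Moulds grown on Sabouraud agar 3–10 days before spore harvest, final inoculum 0.5-5 × 10^4 CFU/mL, checked in a Bürker chamber. Incubated dark, humid, 35 °C, read at 24 and 48 h visually and at 540 nm. MIC taken as ≥80% (yeasts) or ≥50% (filamentous) growth reduction versus control.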

[28] = test system: Candida albicans; experiment: Antifungal activity against Candida albicans ATCC 44859 after 48 hrs by microdilution broth method; format: functional; details: ATCC 44859, 48 h; procedure, shortened: as §3
[29] = test system: Candida tropicalis; experiment: Antifungal activity against Candida tropicalis 156 after 24 hrs by microdilution broth method; format: functional; details: Candida tropicalis, 156, 24 h; procedure, shortened: as §3
[30] = test system: Candida tropicalis; experiment: Antifungal activity against Candida tropicalis 156 after 48 hrs by microdilution broth method; format: functional; details: Candida tropicalis, 156, 48 h; procedure, shortened: as §3
[31] = test system: Pichia kudriavzevii; experiment: Antifungal activity against Candida krusei E28 after 24 hrs by microdilution broth method; format: functional; details: E28, 24 h; procedure, shortened: as §3
[32] = test system: Pichia kudriavzevii; experiment: Antifungal activity against Candida krusei E28 after 48 hrs by microdilution broth method; format: functional; details: E28, 48 h; procedure, shortened: as §3
[33] = test system: Nakaseomyces glabratus; experiment: Antifungal activity against Candida glabrata 20/I after 24 hrs by microdilution broth method; format: functional; procedure, shortened: as §3
[34] = test system: Nakaseomyces glabratus; experiment: Antifungal activity against Candida glabrata 20/I after 48 hrs by microdilution broth method; format: functional; procedure, shortened: as §3
[35] = test system: Trichosporon asahii; experiment: Antifungal activity against Trichosporon asahii 1188 after 24 hrs by microdilution broth method; format: functional; details: Trichosporon asahii, 1188, 24 h; procedure, shortened: as §3
[36] = test system: Trichosporon asahii; experiment: Antifungal activity against Trichosporon asahii 1188 after 48 hrs by microdilution broth method; format: functional; details: Trichosporon asahii, 1188, 48 h; procedure, shortened: as §3
[37] = test system: Aspergillus fumigatus; experiment: Antifungal activity against Aspergillus fumigatus 231 after 24 hrs by microdilution broth method; format: functional; details: Aspergillus fumigatus, 231, 24 h; procedure, shortened: as §3
[38] = test system: Aspergillus fumigatus; experiment: Antifungal activity against Aspergillus fumigatus 231 after 48 hrs by microdilution broth method; format: functional; details: Aspergillus fumigatus, 231, 48 h; procedure, shortened: as §3
[39] = test system: Lichtheimia corymbifera; experiment: Antifungal activity against Absidia corymbifera 272 after 24 hrs by microdilution broth method; format: functional; details: Lichtheimia corymbifera, 272, 24 h; procedure, shortened: as §3
[40] = test system: Lichtheimia corymbifera; experiment: Antifungal activity against Absidia corymbifera 272 after 48 hrs by microdilution broth method; format: functional; details: Lichtheimia corymbifera, 272, 48 h; procedure, shortened: as §3
[41] = test system: Trichophyton mentagrophytes; experiment: Antifungal activity against Trichophyton mentagrophytes 445 after 24 hrs by microdilution broth method; format: functional; details: Trichophyton mentagrophytes, 445, 24 h
[42] = test system: Trichophyton mentagrophytes; experiment: Antifungal activity against Trichophyton mentagrophytes 445 after 48 hrs by microdilution broth method; format: functional; details: Trichophyton mentagrophytes, 445, 48 h
[43] = test system: HepG2; experiment: Cytotoxicity against human HepG2 cells after 24 hrs […]; format: cell-based; details: HepG2, 24 h
[44] = Selectivity index, ratio of CI50 for human HepG2 cells to MIC100 for Mycobacterium tuberculosis H37Rv 331/88

Which MIC [1] does the source give for `O=C(Nc1ccc(C(F)(F)F)cc1)c1cc([N+](=O)[O-])ccc1O` here?
The MIC was 8 µM (≈ 2.61 µg/mL).

What about the MIC [2] of the same molecule?
The MIC was 8 µM (≈ 2.61 µg/mL).

And the MIC [3]?
Its MIC is 62.5 µM (≈ 20.4 µg/mL).

What about the MIC [4] of the same molecule?
The MIC was 62.5 µM (≈ 20.4 µg/mL).

What about the MIC [5] of the same molecule?
The MIC was 8 µM (≈ 2.61 µg/mL).

What about the MIC [6] of the same molecule?
Its MIC is 16 µM (≈ 5.22 µg/mL).

And the MIC [7]?
Its MIC is 32 µM (≈ 10.4 µg/mL).

And the MIC [8]?
Its MIC is 16 µM (≈ 5.22 µg/mL).

And the MIC [9]?
The MIC was 32 µM (≈ 10.4 µg/mL).

What about the MIC [10] of the same molecule?
The MIC was 32 µM (≈ 10.4 µg/mL).

What about the MIC [11] of the same molecule?
The MIC was 31.2 µM (≈ 10.2 µg/mL).

What about the MIC [12] of the same molecule?
Its MIC is 31.2 µM (≈ 10.2 µg/mL).

What about the MIC [13] of the same molecule?
The MIC was 31.2 µM (≈ 10.2 µg/mL).

And the MIC [14]?
The MIC was 31.2 µM (≈ 10.2 µg/mL).

What about the MIC [15] of the same molecule?
Its MIC is 15.6 µM (≈ 5.1 µg/mL).

What about the MIC [16] of the same molecule?
The MIC was 15.6 µM (≈ 5.1 µg/mL).

What about the MIC [17] of the same molecule?
Its MIC is > 500 µM.

What about the MIC [18] of the same molecule?
Its MIC is > 500 µM.

And the MIC [19]?
Its MIC is > 500 µM.

And the MIC [20]?
Its MIC is > 500 µM.

And the MIC [21]?
The MIC was > 500 µM.

And the MIC [22]?
The MIC was > 500 µM.

What about the MIC [23] of the same molecule?
Its MIC is > 500 µM.

And the MIC [24]?
Its MIC is > 500 µM.

What about the MIC [25] of the same molecule?
The MIC was > 500 µM.

And the MIC [26]?
Its MIC is > 500 µM.

And the MIC [27]?
The MIC was > 500 µM.

And the MIC [28]?
The MIC was > 500 µM.

And the MIC [29]?
Its MIC is > 500 µM.

And the MIC [30]?
Its MIC is > 500 µM.

What about the MIC [31] of the same molecule?
The MIC was > 500 µM.

And the MIC [32]?
Its MIC is > 500 µM.

What about the MIC [33] of the same molecule?
The MIC was > 500 µM.

What about the MIC [34] of the same molecule?
Its MIC is > 500 µM.

And the MIC [35]?
The MIC was 500 µM (≈ 163 µg/mL).

And the MIC [36]?
Its MIC is 500 µM (≈ 163 µg/mL).

What about the MIC [37] of the same molecule?
The MIC was 500 µM (≈ 163 µg/mL).

What about the MIC [38] of the same molecule?
Its MIC is 500 µM (≈ 163 µg/mL).

What about the MIC [39] of the same molecule?
The MIC was 500 µM (≈ 163 µg/mL).

And the MIC [40]?
Its MIC is 500 µM (≈ 163 µg/mL).

And the MIC [41]?
Its MIC is 500 µM (≈ 163 µg/mL).

And the MIC [42]?
Its MIC is 500 µM (≈ 163 µg/mL).

What about the IC50 [43] of the same molecule?
Its IC50 is 3.5 µM.

What about the “Selectivity Index” value [44] of the same molecule?
The value was 0.438.
